Bioassay records as filed in PubChem BioAssay.
Only some compounds are listed: those with a hit (about 5.7% of all), similar ones and a draw of the others.
T cruzi inh: T. cruzi replication inhibition. T. cruzi beta-gal in NIH3T3, luminescence, 90 h. inhibition, % (concentration not given with the values). hit rate 1.4% among 300,000;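 active = mean inhibition across valid replicates above about 55%, limit read from the data; inconclusive = mean below that limit but half or more replicates reach it; inactive = mean below it, under half of replicates reach it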;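 also: signal also drops with host cell toxicity which is not excluded here; 0% = plate median of DMSO wells and 100% = zero luminescence signal; higher percent means less beta-gal luminescence so fewer parasites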
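Read-out: Parasite load inhibition, % | Test system: Mouse NIH/3T3 fibroblasts infected with β-gal-expressing T. cruzi Tulahuen C4 | Amount: 5,000 cells/well | Medium: DMEM, 2% fetal bovine serum | Signal: GalScreen β-gal luminescence, detergent lysis, 60 min | Timing: 3 h attach, ≥90 h co-culture | Also added: Tulahuen C4 trypomastigotes, 5000/well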
Calb FLC: affects C. albicans growth with fluconazole | C. albicans CaCi-2 + fluconazole, Alamar Blue growth, 48 h | growth inhibition, % (no concentration beside the values) | hit rate 0.57% among 300,000;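 active = growth inhibition above about 58% in most replicates, limit read from the data, passing the limit was not always enough; inconclusive = exactly half the replicates above a set limit; inactive = most replicates below a set limit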;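 also: all wells also contain fluconazole at 8 µg/ml as a sub-toxic cotreatment; 0% = median of DMSO wells and 100% = median of geldanamycin control wells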
Mdm2 MdmX PPI: inhibitors of human Mdm2/MdmX interaction. inhibition, % at 8 µM. AID 485346. hit rate 3% among 330,000. SaOS-2 split-luciferase Mdm2/MdmX complementation, luminescence. O15151+Q00987;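 active = inhibition of at least 50% at 8 µM in the primary screen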
Beta cell apopt: beta cell apoptosis inhibition; INS-1E cytokine-induced death, ATP luminescence, 48 h; percent of positive-control rescue, neutral wells zero; protection from apoptosis, % (test concentration not listed); AID 435005; hit rate 0.8% among 300,000;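 active = Every replicate reaches about 75%, or at least half do and their mean reaches it too, limit read from the data; inconclusive = At least half of replicates reach the limit but their mean does not; inactive = Under half of replicates reach the limit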;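 also: 0% = cytokine-treated negative control wells and 100% = positive control rescue; higher means more ATP so stronger rescue from cytokine killing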
CSC inhib: cancer stem cell inhibition. inhibition, % at 7.5 µM. AID 2717. cancer stem cell-like cells viability, luminescence. hit rate 1.1% among 300,000; in the data active = inhibition above about 75%; inconclusive = no clear call, values can overlap the other calls; tested in HMLE shEcad cells
SKKanGAS inh: inhibitors of SKKanGAS S. pyogenes growth in kanamycin (SK-promoter or general growth effect) | BacTiter-Glo, 6 h | inhibition, % at 7.5 µM | hit rate 1.3% among 300,000 | AID 1662;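 active = mean replicate score, as percent of positive control median, at least 50; inconclusive = mean below 50 but one replicate at or above 50; inactive = mean and every replicate below 50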;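 also: strain carries kanamycin resistance gene driven by streptokinase promoter and grows in 40 µg/ml kanamycin; loss of luminescence reflects streptokinase promoter inhibition or plain growth inhibition; 0% = median of DMSO wells and 100% = positive control at its reference dose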
Mdm2 MdmX conf: confirmation of human Mdm2/MdmX interaction inhibitors; shares compounds with Mdm2 MdmX PPI; Mdm2-MdmX binding, luminescent assay; inhibition, % at 8 µM; hit rate 55% among 10,000; AID 489028; in the data active = inhibition above about 40%
Full FLuc ctr: inhibits full-length luciferase, flagging false Mdm2/MdmX hits | hit rate 77% among 6,200 | inhibition, % at 8 µM | shares compounds with Mdm2 MdmX PPI | SaOS-2 full-length luciferase counterscreen, luminescence;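 active = mean inhibition at 8 µM reaching about 37%, which flags the compound as non-specific, limit read from the data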;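 also: p53-null SaOS-2 cells with luciferase driven by a doxycycline-inducible promoter; compound on cells about two nights before reading with doxycycline added after day one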
The depositor's hits bear a star; ? = inconclusive; · = not tested or not shown.

SMILES	T cruzi inh	Calb FLC	Mdm2 MdmX PPI	Beta cell apopt	CSC inhib	SKKanGAS inh	Mdm2 MdmX conf	Full FLuc ctr
COc1ccc(C2c3c(ncn(CCN4CCOCC4)c3=N)Oc3ccc4ccccc4c32)cc1OC (stereo not drawn)	-12	-10	64*	4	3	0	38	59*
Cc1ccc(-c2nnn(CC(=O)Nc3ccc(S(=O)(=O)N4CCC(C)CC4)cc3)n2)cc1	32	-2	52*	50	-5	8	26	·
CCOc1cc(/C=C2\COc3ccccc3C2=O)cc(Br)c1OCC(=O)N(C)C	-17	-16	97*	100*	61	-1	74*	59*
N#C/C(=C/c1cn(-c2ccccc2)nc1-c1cccc(OCc2ccc(F)cc2)c1)C(=O)NCCCn1ccnc1	63*	2	52*	-1	99*	?	30	·
CCc1nnc(NC(=O)CSc2nc(-c3ccccc3)cc(-c3ccc(OC)cc3)c2C#N)s1	-16	-5	88*	11	18	-10	9	·
Cc1cccc(NC(=O)c2ccc(N3CCOCC3)c([N+](=O)[O-])c2)n1	4	11	-17	-10	-5	-10	·	·
Cc1cccc(C)c1NC(=O)COn1nnc2ccc(C(F)(F)F)cc21	-3	11	-9	-12	-18	-2	·	·
COc1ccc(C(=O)NC(=S)NNC(=O)Cc2cccs2)cc1	-13	10	23	6	8	18	·	·
COc1ccc(-c2cc(-c3ccc(O)cc3)nc(N)c2C#N)cc1	-1	-5	62*	·	20	-2	24	·
O=C(Nc1ccc(Cn2cccn2)cc1)c1ccc(COc2ccc(Br)cc2)cc1	-9	0	19	-1	3	1	·	·
CCN1CCN(c2ccc(NC(=O)CCc3c(C)nc4c(-c5ccccc5)c(C)nn4c3C)cc2)CC1	15	6	89*	·	54	12	44*	66*
O=C(CN1C(=O)c2ccccc2S1(=O)=O)c1ccc(F)cc1	-10	-2	83*	-6	9	2	68*	81*
Cc1ccc(NC(=O)COC(=O)Cc2c[nH]c3ccccc23)cc1F	·	·	21	·	·	·	·	·
CCN(c1ccccc1)S(=O)(=O)c1ccc(Cl)c(NC(=O)COC(=O)c2ccc(O)cc2)c1	9	2	15	1	-1	8	·	·
O=C(CCc1ccccc1)N=C1SC2CS(=O)(=O)CC2N1c1cccc(F)c1 (stereo not drawn)	2	12	1	-5	1	-1	·	·
COc1ccccc1C1c2ccc3ccccc3c2Oc2ncn(CCCO)c(=N)c21 (stereo not drawn)	41	19	74*	13	17	3	43*	61*
CC(O)(CS(=O)(=O)Cc1ccccc1)c1ccccc1Cl (stereo not drawn)	-5	-1	10	-6	20	-5	·	·
CCS(=O)(=O)c1ncc(Cl)c(C(=O)Nc2ccccc2OC)n1	-19	11	96*	84*	55	1	100*	45*
CC(=O)/C(C#N)=C1\NC(=O)C(Cc2ccccc2Cl)S1 (stereo not drawn)	-2	6	87*	-5	-2	13	91*	30
CC(C)c1ccc(NC(=O)C2CCN(c3ncnc4c3nc3n4CCCCC3)CC2)cc1	11	-9	72*	16	-14	2	30	·
COc1ccc(C(C[N+](=O)[O-])c2c(-c3ccccc3)cc3ccccn23)cc1OC (stereo not drawn)	-9	11	37	1	10	0	·	·
COc1ccc(/C=C\C(=O)O[C@@H]2C(O)C(O[C@@H]3OC(C)[C@H](O[C@@H]4OCC(O[C@H]5O[C@H](CO)[C@@H](O)C(O)C5O)C(O)C4O)C(O)C3O)[C@H](OC(=O)[C@]34CCC(C)(C)C[C@@H]3C3=CCC5[C@@]6(C)CC(O)C(O[C@@H]7OC(CO)C(O)[C@H](O)[C@H]7O)[C@@](C)(C(=O)O)C6CC[C@@]5(C)[C@]3(CO)CC4)O[C@H]2C)cc1 (stereo partly drawn)	·	·	79*	37	65	·	59*	17
Oc1c(C(Nc2ccccn2)c2ccccn2)ccc2cccnc12 (stereo not drawn)	55*	3	53*	87*	-4	72*	71*	45*
O=C(CSc1ncn[nH]1)N1N=C2/C(=C/c3ccccc3)CCCC2C1c1ccccc1 (stereo not drawn)	4	?	53*	-6	·	-5	19	·
N#CCCCSc1nnc(CSc2nc3ccccc3s2)n1-c1ccccc1	13	3	8	1	-7	5	·	·
SMILES	T cruzi inh	Calb FLC	Mdm2 MdmX PPI	Beta cell apopt	CSC inhib	SKKanGAS inh	Mdm2 MdmX conf	Full FLuc ctr
CCCCN1C(=O)C(=O)N(CC(=O)c2ccc3c(c2)OCO3)C1=O	-16	2	-8	-2	4	-2	·	·
C=CCN(Cc1cc(OC)ccc1OC)C(=O)c1cc2ccc(OC)cc2[nH]1	18	-1	33	11	50	7	·	·
CCN1CCN(/C=N/c2nc3c(s2)CCCC3)CC1	-15	-1	57*	·	·	4	73*	91*
COc1ccc(NC(=O)C2(c3ccc(NC(=O)c4ccc(OC)c(OC)c4)cc3)CCCC2)cc1	-18	-31	55*	-2	2	2	21	·
COc1cc(-c2nnc(NC(=O)CCS(=O)(=O)c3ccccc3)o2)cc(OC)c1OC	-6	-3	79*	·	1	-12	65*	63*
COc1ccc(/C=C/c2cc(-c3ccc(C)cc3)o[n+]2C)cc1	59*	90*	74*	116*	92*	4	96*	51*
O=C(NC1CCCC1)C(c1ccncc1)N(CCCN1CCOCC1)C(=O)c1ccc(-c2ccccc2)[nH]1 (stereo not drawn)	35	0	9	3	-2	-12	·	·
Cn1cc(C(=O)c2ccc(Cl)cc2Cl)cc1C(=O)N/N=C(\N)COc1ccc(F)cc1	9	0	37	9	15	25	·	·
CC(C)N(C(=O)[C@H]1C[C@H](CC(=O)NCc2ccco2)C(=O)N2CCc3c([nH]c4ccc(Cl)cc34)[C@]12C)C(C)C	·	·	52*	·	·	·	20	·
O=C(Nc1ccc(Cl)cc1Cl)NC1CCN(S(=O)(=O)c2ccc(F)cc2)CC1	9	-1	51*	7	60	47	42*	59*
Cc1cc(C)c2nc(N(CCCN(C)C)C(=O)c3ccc4c(c3)OCCO4)sc2c1	57*	52	66*	·	-12	3	53*	76*
CCOc1ccc(CCN2C(=O)C(=O)N([C@H](CCCN(C)Cc3ccccc3)CNCc3ccccc3)C[C@@H]2C(C)C)cc1	22	-24	66*	·	·	-1	56*	58*
O=C(CN1CCC(Cc2ccccc2)CC1)NC(=O)NCc1ccccc1	-2	24	24	-2	-1	-16	·	·
CC(C)Cn1c(N)c(C(=O)CSc2nc3ccccc3n2C)c(=O)n(C)c1=O	-2	23	36	1	1	-2	·	·
COC(=O)c1ccc(NC(=O)Nc2ccc([N+](=O)[O-])cc2)cc1	30	30	59*	13	12	51*	43*	85*
CCCn1c(SCc2nc(-c3cccs3)no2)nnc1-c1ccncc1	7	2	8	-2	-8	-5	·	·
CCN(CC)c1ccc2c(cc1=O)[C@@H](NC)CCc1cc(OC)c(OC)c(OC)c1-2	35	35	69*	39	56	2	61*	90*
